Measurements as given in ChEMBL document CHEMBL1123708, “Resolved cis- and trans-2-amino-5-methoxy-1-methyltetralins: central dopamine receptor agonists and antagonists” (1987).

Legend:
[1] = target: T1, Dopamine receptor (Rattus norvegicus) (UniProt P25115+P19020+P30729+P18901+P61169); experiment: In vivo displacement of DiPr-5,6-ADTN from Dopamine receptors in rat striatum; type: organism-based
[2] = target: T1, Dopamine receptor (Rattus norvegicus); experiment: Ability to displace the Dopamine receptor agonist DiPr-5,6-ADTN from rat striatal binding sites in vivo at a dose of 52 umol/kg by subcutaneous administration; type: organism-based
Rattus norvegicus [3] = experiment: ((+)-UH-232) induced locomotor stimulation was determined in non pretreated rats at a dose of 204 umol/kg by subcutaneous administration; type: functional
Rattus norvegicus [4] = experiment: ((+)-UH-232) induced locomotor stimulation was determined in non pretreated rats at a dose of 52 umol/kg by subcutaneous administration; type: functional
Rattus norvegicus [5] = experiment: Change in rectal temperature induced by DiPr-5,6-ADTN at a dose of 204 umol/kg of compound by subcutaneous administration; type: functional
How it was run: (§1)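 Rats received DiPr-5,6-ADTN (0.25 μmol/kg sc) 100 min and test compound sc 40 min before death. Rectal temperature change (°C) was recorded between 60 and 100 min after DiPr-5,6-ADTN. Values are mean ± SEM, n = 4, with Student's t test vs DiPr-5,6-ADTN alone.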

Rattus norvegicus [6] = experiment: In vivo DOPA accumulation in non pre-treated rat limbic system following s.c. administration.; type: functional; conditions: sc
How it was run: (§2)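 Rats without pretreatment received test drug sc 65 min and NSD 1015 (100 mg/kg ip) 30 min before death, with saline controls. DOPA was measured in limbic or striatal tissue. Dose for half-maximal change was estimated from 4-5-dose curves (n = 3-5), maximal level as % of control.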

Rattus norvegicus [7] = experiment: In vivo DOPA accumulation in non pre-treated rat striatal system following s.c. administration.; type: functional; conditions: sc; how it was run: as §2
Rattus norvegicus [8] = experiment: Induced locomotor stimulation was determined in non pretreated rats at a dose of 13 umol/kg by subcutaneous administration; type: functional
Rattus norvegicus [9] = experiment: Locomotory activity was determined in non pretreated rats at a dose of 3.2 umol/kg by subcutaneous administration; type: functional
How it was run: (§3)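 Untreated rats received test drug sc 5 min before a 30-min session in photocell motility meters, with accumulated counts recorded. Activity is expressed as percent of saline controls, mean ± SEM, n = 3-5. Gross behaviour was observed through a semitransparent mirror. Differences from saline controls were assessed by Student's t test.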

Rattus norvegicus [10] = experiment: Induced locomotor stimulation in non pre-treated rats by 52 umol/kg s.c. administration.; type: functional
Rattus norvegicus [11] = experiment: Change in rectal temperature induced by DiPr-5,6-ADTN at a dose of 52 umol/kg of compound by subcutaneous administration; type: functional; how it was run: as §1
Rattus norvegicus [12] = experiment: Change in rectal temperature induced by DiPr-5,6-ADTN at a dose of 13 umol/kg of compound by subcutaneous administration; type: functional; how it was run: as §1
[13] = target: T1, Dopamine receptor (Rattus norvegicus); experiment: Ability to displace the Dopamine receptor agonist DiPr-5,6-ADTN from rat striatal binding sites in vivo at a dose of 52 uM/kg by subcutaneous administration; type: organism-based
Rattus norvegicus [14] = experiment: Induced locomotor stimulation in non pre-treated rats by 13 umol/kg s.c. administration.; type: functional
Rattus norvegicus [15] = experiment: Induced locomotor stimulation was determined in non pretreated rats at a dose of 52 umol/kg by subcutaneous administration; type: functional; how it was run: as §3
[16] = target: T1, Dopamine receptor (Rattus norvegicus); experiment: Ability to displace the DA receptor agonist DiPr-5,6-ADTN from rat striatal binding sites in vivo at a dose of 40 uM/kg by subcutaneous administration; type: organism-based
[17] = target: T1, Dopamine receptor (Rattus norvegicus); experiment: Ability to displace the Dopamine receptor agonist DiPr-5,6-ADTN from rat striatal binding sites in vivo at a dose of 10 uM/kg by subcutaneous administration; type: organism-based
Rattus norvegicus [18] = experiment: Change in rectal temperature induced by DiPr-5,6-ADTN at a dose of 40 umol/kg of compound by subcutaneous administration; type: functional; how it was run: as §1
Rattus norvegicus [19] = experiment: Change in rectal temperature induced by DiPr-5,6-ADTN at a dose of 10 umol/kg of compound by subcutaneous administration; type: functional; how it was run: as §1
Rattus norvegicus [20] = experiment: In vivo DOPA accumulation in reserpine pretreated rat limbic system by subcutaneous administration; type: functional; conditions: sc
How it was run: (§4)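 Rats received reserpine (5 mg/kg sc) 18 h, test drug sc 60 min and NSD 1015 (100 mg/kg ip) 30 min before death, with saline controls. Limbic or striatal DOPA was measured. Dose for half-maximal decrease was estimated from 4-7-dose curves (n = 3-5), minimal level as % of control.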

Rattus norvegicus [21] = experiment: In vivo DOPA accumulation in reserpine pretreated rat striatum system by subcutaneous administration; type: functional; conditions: sc; how it was run: as §4
Rattus norvegicus [22] = experiment: Locomotory activity was determined in reserpine pretreated rats at a dose of 3.2 umol/kg by subcutaneous administration. Value is the accumulation counts/30 min; type: functional
How it was run: (§5)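 Rats were given reserpine 5 mg/kg sc 18 h beforehand, then test drug sc immediately before the activity session. Motor activity was recorded by photocells in motility meters as accumulated counts over 30 min, mean ± SEM, n = 3-4. Gross behaviour was watched for signs of stimulation. Reserpine-only controls were included.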

Rattus norvegicus [23] = experiment: Locomotory activity was determined in non pretreated rats at a dose of 13.4 umol/kg by subcutaneous administration; type: functional; how it was run: as §3
Rattus norvegicus [24] = experiment: Induced locomotor stimulation was determined in non pretreated rats at a dose of 52 uM/kg by subcutaneous administration; type: functional; how it was run: as §3
Rattus norvegicus [25] = experiment: Locomotory activity was determined in reserpine pretreated rats at a dose of 125 umol/kg by subcutaneous administration. Value is the accumulation counts/30 min; type: functional; how it was run: as §5
[26] = target: T1, Dopamine receptor (Rattus norvegicus); experiment: Ability to displace the Dopamine receptor agonist DiPr-5,6-ADTN from rat striatal binding sites in vivo at a dose of 13 uM/kg by subcutaneous administration; type: organism-based
Rattus norvegicus [27] = experiment: In vivo DOPA accumulation in reserpine pretreated rat limbic system by subcutaneous administration.; type: functional; conditions: sc; how it was run: as §4
Rattus norvegicus [28] = experiment: In vivo DOPA accumulation in reserpine pretreated rat striatum system by subcutaneous administration.; type: functional; conditions: sc; how it was run: as §4
Rattus norvegicus [29] = experiment: Locomotory activity was determined in non pretreated rats at a dose of 52 umol/kg by subcutaneous administration.; type: functional; how it was run: as §3
Rattus norvegicus [30] = experiment: Locomotory activity was determined in reserpine pretreated rats at a dose of 52 umol/kg by subcutaneous administration. Value is the accumulation counts/30 min; type: functional; how it was run: as §5

Row | SMILES | Binding [1] | ED50 (Rattus norvegicus [6]) | ED50 (Rattus norvegicus [7]) | Activity (Rattus norvegicus [9]) | Activity (Rattus norvegicus [10]) | Binding [13] | Activity (Rattus norvegicus [14]) | Body temp change (Rattus norvegicus [11]) | Body temp change (Rattus norvegicus [12]) | ED50 (Rattus norvegicus [20]) | ED50 (Rattus norvegicus [21]) | also measured
1 | CCCN[C@@H]1CCc2c(OC)cccc2[C@@H]1C | 85% | 4.6 µmol/kg | 4.4 µmol/kg | 132% | 159% |  |  |  |  |  |  | Binding [2]: 41%; Activity (Rattus norvegicus [3]): 29%; Activity (Rattus norvegicus [4]): 54%; Temperature (Rattus norvegicus [5]): 0.47 °C; Activity (Rattus norvegicus [8]): 95%; Temperature (Rattus norvegicus [11]): 1.05 °C; Temperature (Rattus norvegicus [12]): 1.3 °C
2 | CCN(CC)[C@@H]1CCc2c(OC)cccc2[C@@H]1C | 44% | 5.5 µmol/kg | 2.9 µmol/kg | 100% | 46% | 28% | 40% | 1.4 °C | 1.2 °C |  |  | Activity (Rattus norvegicus [15]): 14%
3 | CCCN(CCC)[C@H]1CCc2c(O)cccc2[C@H]1C |  | 0.84 µmol/kg | 0.84 µmol/kg | 65% |  |  |  |  |  | 0.3 µmol/kg | 0.34 µmol/kg | Binding [16]: 37%; Binding [17]: 90%; Body temp change (Rattus norvegicus [18]): -0.2 °C; Body temp change (Rattus norvegicus [19]): 0.1 °C; Activity (Rattus norvegicus [22]): 121 counts/30 min; Activity (Rattus norvegicus [23]): 171%
4 | CCCN[C@H]1CCc2c(O)cccc2[C@H]1C |  |  |  |  |  | 66% |  | -0.45 °C |  | 4 µmol/kg | 5 µmol/kg | Activity (Rattus norvegicus [24]): 80%; Activity (Rattus norvegicus [25]): 26%
5 | CCCN(CCC)[C@H]1CCc2c(O)cccc2[C@@H]1C |  |  |  | 79% |  |  | 92% |  | -0.83 °C |  |  | Binding [26]: 91%; ED50 (Rattus norvegicus [27]): 7.3 µmol/kg; ED50 (Rattus norvegicus [28]): 7.9 µmol/kg; Activity (Rattus norvegicus [29]): 74%; Activity (Rattus norvegicus [30]): 19 counts/30 min
